Series [1] relates to Hs-578T. Kind of series: Induction of apoptosis in human Hs578T cells assessed as increase in cyclophilin D protein at 1 ug/ml after 24 hrs by Western blot analysis. It is filed as functional, cell-based. In a few lines: (§1)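 About 1.0×10^6 attached and floating HS578T cells, treated 24 h at 1 μg/ml, were lysed in HEPES/sucrose buffer with DTT, PMSF and protease inhibitors. Extracts were stored at -80°C, then p53 and cyclophilin D were semi-quantified by Western blot. Six experiments, mean ± SEM.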
On the technique in general: A western blot detects proteins with antibodies after separation by electrophoresis.

In series [2] the test system is Hs-578T. Kind of series: Cytotoxicity against human Hs578T cells at 0.125 to 2 ug/ml after 1 to 5 days by sulforhodamine B assay. The class given is functional, cell-based. In a few lines:
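Sulforhodamine B growth assay in high-glucose DMEM with 10% FBS. Cancer cells seeded at 1×10^4 cells/ml; compound (0.125–2 μg/ml) added 24 h after seeding and left for 1, 3 or 5 days. Cells fixed, total mass stained. Expressed as % of untreated cells at the same time point. Mean ± SEM, five independent experiments.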
On the technique in general: Sulforhodamine B stains cellular protein and so reports cell mass.

Series [3] in a line: Induction of mitochondrial function disruption in Wistar Han rat liver mitochondria energized with succinate assessed as adenosine diphosphate/O ratio measured at 0.667 ug/mg of protein (reference value: 2.3 +/- 0.2 no_unit). The class given is functional.
The test system of series [4] is BJ. In words: Cytotoxicity against human BJ cells at 0.125 to 2 ug/ml after 1 to 5 days by sulforhodamine B assay. The class given is cell-based. In a few lines:
(§2)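 Non-tumor cells seeded at 2×10^4 cells/ml and treated 24 h after seeding, in high-glucose DMEM with pyruvate, 10% FBS and penicillin-streptomycin, 37°C, 5% CO2. Compound exposure 0.125–2 μg/ml for 1, 3 and 5 days, with vehicle controls. Cells fixed and stained with sulforhodamine B for total cell mass. Data given as % of untreated control at each time point; five independent experiments.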

Series [5] relates to Liver microsome. Kind of series: Effect on mitochondrial transmembrane potential in Wistar Han rat liver mitochondria energized with succinate assessed as ADP depolarization at 0.067 ug/mg of protein (reference value: 25.3 +/- 2.1 mV). The class given is functional.
In series [6] the test system is Liver microsome. In words: Induction of mitochondrial function disruption in Wistar Han rat liver mitochondria energized with succinate assessed as respiratory control ratio measured at 0.667 ug/mg of protein (reference value: 4.1 +/- 0.5 no_unit). It is filed as functional.
In series [7] the test system is Liver microsome. In words: Induction of mitochondrial function disruption in Wistar Han rat liver mitochondria energized with succinate assessed as respiratory control ratio measured at 0.333 ug/mg of protein (reference value: 4.1 +/- 0.5 no_unit). The class given is functional.
Series [8] deals with Liver microsome. In words: Induction of mitochondrial function disruption in Wistar Han rat liver mitochondria energized with succinate assessed as respiratory control ratio measured at 0.133 ug/mg of protein (reference value: 4.1 +/- 0.5 no_unit). The class given is functional.
Series [9] relates to Liver microsome. Kind of series: Effect on mitochondrial transmembrane potential in Wistar Han rat liver mitochondria energized with succinate assessed as mitochondrial transmembrane electropotential at 0.667 ug/mg of protein (reference value: 204.2 +/- 5.6 mV). It is filed as functional.
Series [10] in a line: Cytotoxicity against human MCF12A cells at 0.125 to 2 ug/ml after 1 to 5 days by sulforhodamine B assay. The note with it: mcf-12a. The class given is cell-based. In a few lines:
as §2

Series [11] relates to Liver microsome. Kind of series: Induction of mitochondrial function disruption in Wistar Han rat liver mitochondria energized with succinate assessed as respiratory control ratio measured at 0.067 ug/mg of protein (reference value: 4.1 +/- 0.5 no_unit). It is filed as functional.
The test system of series [12] is Liver microsome. In words: Induction of mitochondrial function disruption in Wistar Han rat liver mitochondria energized with succinate assessed as State-3 level per mg of protein measured at 0.067 ug/mg of protein (reference value: 130.8 +/- 24.1 nmol/mg protein/min). The class given is functional.
A short description of series [13]: Induction of apoptosis in human Hs578Bst cells assessed as distribution of mitochondrial polarization and morphology at 0.25 ug/ml after 6 hrs by confocal microscopy. The class given is functional, cell-based. In a few lines:
(§3)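 Cells were seeded on glass coverslips and left to attach for 24 h. They were then exposed to vehicle or 0.25 μg/ml compound for 6 h. For the last 30 min they were loaded with 100 nM TMRM in saline buffer with 15 mM glucose, and the probe was kept present during imaging. Mitochondrial polarization and morphology were imaged by fluorescence microscopy, and the TMRM fluorescence standard deviation was quantified. Four independent preparations, mean ± SEM.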

Series [14] deals with Liver microsome. Kind of series: Induction of mitochondrial function disruption in Wistar Han rat liver mitochondria energized with succinate assessed as adenosine diphosphate/O ratio measured at 0.333 ug/mg of protein (reference value: 2.3 +/- 0.2 no_unit). The class given is functional.
Series [15] has as its system Hs-578T. In words: Induction of apoptosis in human Hs578T cells assessed as increase in p53 protein at 1 ug/ml after 24 hrs by Western blot analysis. It is filed as functional, cell-based. In a few lines:
as §1

In series [16] the test system is Liver microsome. In words: Induction of mitochondrial function disruption in Wistar Han rat liver mitochondria energized with succinate assessed as adenosine diphosphate/O ratio measured at 0.133 ug/mg of protein (reference value: 2.3 +/- 0.2 no_unit). It is filed as functional.
A short description of series [17]: Induction of apoptosis in human Hs578T cells assessed as distribution of mitochondrial polarization and morphology at 0.25 ug/ml after 6 hrs by confocal microscopy. It is filed as functional, cell-based. The note with it: Hs-578T. In a few lines:
as §3

Series [18] relates to MDA-MB-231. In words: Cytotoxicity against human MDA-MB-231 cells at 0.125 to 2 ug/ml after 1 to 5 days by sulforhodamine B assay in presence of taxol. It is filed as functional, cell-based.
For series [19], the system named is Liver microsome. Kind of series: Reduction in ADP-induced mitochondrial transmembrane electropotential in Wistar Han rat liver mitochondria energized with succinate at >0.7 ug/mg of protein. It is filed as functional.
Series [20] has as its system MCF7. In words: Cytotoxicity against human MCF7 cells at 0.125 to 2 ug/ml after 1 to 5 days by sulforhodamine B assay in presence of taxol. It is filed as functional, cell-based.
Series [21] deals with Hs-578T. In words: Cytotoxicity against human Hs578T cells at 0.125 to 2 ug/ml after 1 to 5 days by sulforhodamine B assay in presence of taxol. The class given is functional, cell-based.
The test system of series [22] is Liver microsome. Kind of series: Effect on mitochondrial transmembrane potential in Wistar Han rat liver mitochondria energized with succinate assessed as mitochondrial transmembrane electropotential at 0.333 ug/mg of protein (reference value: 220.6 +/- 2.5 mV). The class given is functional.
The subject of series [23] is Liver microsome. Kind of series: Effect on mitochondrial transmembrane potential in Wistar Han rat liver mitochondria energized with succinate assessed as mitochondrial transmembrane electropotential at 1.333 ug/mg of protein (reference value: 198.0 +/- 5.6 mV). The class given is functional. In a few lines: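 Isolated male Wistar rat liver mitochondria (1.5 mg protein) in 125 mM sucrose, 65 mM KCl, 5 mM KH2PO4, 2.5 mM MgCl2, 5 mM HEPES pH 7.4, 30°C, with 3 μM TPP+. Compound added for 1 min, then 10 mM succinate plus 3 μM rotenone. State 3 started with ADP (83.3 nmol/mg protein). ΔΨ read with a TPP+-selective electrode and calculated by the Kamo equation without binding correction.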

Series [24] concerns Liver microsome. Kind of series: Effect on mitochondrial transmembrane potential in Wistar Han rat liver mitochondria energized with succinate assessed as ADP depolarization at 0.667 ug/mg of protein (reference value: 34.7 +/- 1.4 mV). The class given is functional.
Series [25] deals with Liver microsome. Kind of series: Effect on mitochondrial transmembrane potential in Wistar Han rat liver mitochondria energized with succinate assessed as mitochondrial transmembrane electropotential at 0.133 ug/mg of protein (reference value: 216.0 +/- 7.4 mV). It is filed as functional.

We go through four compounds from ChEMBL document CHEMBL3351723, “New derivatives of lupane triterpenoids disturb breast cancer mitochondria and induce cell death” (Bioorg Med Chem, 2014).

Structures are written as SMILES. Active and inactive are the calls of the source. The rule behind the calls is not given here.

As to `C=C(C)[C@@H]1CC[C@]2(COC(=O)CC[n+]3ccc(N(C)C)cc3)CC[C@]3(C)[C@H](CC[C@@H]4[C@@]5(C)CC[C@H](OC(=O)CC[n+]6ccc(N(C)C)cc6)C(C)(C)[C@@H]5CC[C@]43C)[C@@H]12.[Cl-].[Cl-]`, the result in series [1] and in series [15] was Active. The inhibition entry in series [2] was “Active”. Moreover, the Ratio stood at 1.6 in series [3]; 4.6 in series [6]; 4.1 in series [7]; 4.1 in series [8]; 4.3 in series [11]; 1.8 in series [14]. Also, the Ratio in series [16] stood at 1.7. Besides, the Activity result in series [4] was “Toxic”; in series [5], 24.7 mV; in series [9], 205 mV; in series [10] it was “Toxic”; in [12], 127 nmol/min. The result in series [13] was inactive.

Consider `C=C(C)[C@@H]1CC[C@]2(COC(=O)C[N+](C)(C)C(C)C)CC[C@]3(C)[C@H](CC[C@@H]4[C@@]5(C)CC[C@H](OC(=O)C[N+](C)(C)C(C)C)C(C)(C)[C@@H]5CC[C@]43C)[C@@H]12.[Cl-].[Cl-]`, for which the outcome in series [17], in series [1], in series [13] and in series [15] was Active. Further, the inhibition entry in series [18], in series [19], in series [20], in series [2] and in series [21] was “Active” each time. In addition, the Ratio was 2.6 in series [3]; 4.3 in series [6]; 4.2 in [7]; 4 in series [8]; 4 in [11]; 2.9 in series [14]. Further, in [16], the Ratio is 3.1. For the same compound, the Activity entry in [10] is “Non-toxic”; in series [12], 117 nmol/min; in [22] it was 213 mV.

Turning to `C=C(C)[C@@H]1CC[C@]2(COC(=O)C(CC)[n+]3ccc(N(C)C)cc3)CC[C@]3(C)[C@H](CC[C@@H]4[C@@]5(C)CC[C@H](OC(=O)C(CC)[n+]6ccc(N(C)C)cc6)C(C)(C)[C@@H]5CC[C@]43C)[C@@H]12` (stereo partly drawn), the result in [17], in series [1], in [13] and in series [15] was Active. The Ratio was determined as 1.6 in series [3]; 3.1 in series [6]; 3.2 in series [7]; 3 in series [8]; 3 in series [11]; 1.6 in [14]. Besides, the Ratio in series [16] was 1.6. Further, the Activity in series [12] turned out to be 130 nmol/min; in series [23], 190 mV.

Turning to `C=C(C)[C@@H]1CC[C@]2(COC(=O)C[n+]3ccc(N(C)C)cc3)CC[C@]3(C)[C@H](CC[C@@H]4[C@@]5(C)CC[C@H](OC(=O)C[n+]6ccc(N(C)C)cc6)C(C)(C)[C@@H]5CC[C@]43C)[C@@H]12.[Cl-].[Cl-]`, the outcome in series [17], in [1], in [13] and in [15] was Active. Further, the inhibition result in [18], in series [19], in [20] and in series [21] was “Active” each time. The Ratio in [3] is 2.2; in [6], 4.4; in series [7], 4.4; in series [8] it was 4.1; in series [11], 4.1; in [14], 2.2. In series [16], the Ratio came to 2.4. Moreover, the Activity entry in series [4] was “Non-toxic”; in series [24], 28.6 mV; in [10] it was “Toxic”; in [12], 132 nmol/min; in [25], 212 mV.
